Reference: ChEMBL document CHEMBL1132241, “Novel multidrug resistance reversal agents” (J Med Chem, 1999)

Columns and labels:
[1] = Partition coefficient (logP); format: physicochemical; conditions: octanol/water
Mus musculus [2] = assay: Percent tumor growth inhibition against human epidermoid carcinoma KB/8.5 implanted subcutaneously in mice at 100 mg/kg of compound along with 8 mg/kg (DOX ) was determined; format: functional
Summary of the method: (§1)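 Athymic nude mice bearing sc KB/8.5 tumors (8×10^6 cells, colchicine withdrawn for two passages), grouped at 100–300 mg tumor mass, 5–10 mice/group. Doxorubicin 8 mg/kg given once iv; reversal agent or placebo given sc 2 h before and 2 h after. Tumor mass on day 14 used for relative tumor growth versus doxorubicin alone; Student t-test on log RTG.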

[3] = In vitro concentration at which 50% of human colon carcinoma cells (S1-B1-20) resistant to bisantrene have survived; format: ADME, cell-based, S1B1-20; conditions: S1-B1-20 human colon carcinoma cells resistant to bisantrene, read-out: LD50 (the source's name)
Summary of the method: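 S1-B1-20 cells (LS 174 T-derived S1 clone selected in bisantrene over 12–16 weeks), trypsinized, 20 000 cells/well. Test agent alone in DMSO (≤0.1% final), 0.1–80 µM, 3 days at 37 °C, 7% CO2. Survival by sulforhodamine B read at 540 nm versus untreated cells. Two to four measurement sets were made, and the value is the concentration giving 50% survival from a best-fit curve.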

Mus musculus [4] = assay: Relative tumor growth inhibition against human epidermoid carcinoma KB/8.5 implanted subcutaneously only in mice at 8 mg/kg (DOX); format: functional; conditions: route subcutaneous
Summary of the method: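 KB/8.5 cells grown in RPMI 1640 with 5% fetal calf serum plus colchicine (10 ng/mL), which was removed for two passages. 8 × 10^6 cells were then implanted sc in athymic nude mice. At 100-300 mg tumor mass, mice were grouped 5-10/group. Doxorubicin was given as a single iv dose (8 mg/kg). Tumor mass was measured on day 14, and relative growth was compared with saline control.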

S1B1-20 = assay: In vitro concentration required to inhibit tumor activity on subclone of human colon carcinoma cells (S1-B1-20) resistant to bisantrene; format: functional, cell-based
Summary of the method: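 S1-B1-20 cells (S1 clone of LS 174 T, selected in bisantrene over 12–16 weeks) plated at 20 000 cells/well with or without 20 μM bisantrene, plus test agent 0.1–80 μM from DMSO stock (final DMSO ≤0.1%). 3 days, 37 °C, 7% CO2. Survival by sulforhodamine B at 540 nm. IC50 from best-fit curve of difference score (survival alone minus survival with bisantrene) at 50; 2–4 sets of measurements.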

Mus musculus [5] = assay: Percent tumor growth inhibition against human epidermoid carcinoma KB/8.5 implanted subcutaneously in mice at 200 mg/kg of compound along with 8 mg/kg (DOX ) was determined; format: functional; summary of the method: as §1

SMILES	logP ([1]; read-out: logP)	TGI (Mus musculus [2]) [%]	CC50 [3] [µM]	Relative tumor growth (Mus musculus [4])	IC50 (S1B1-20; Homo sapiens, S1B1-20) [µM]	Relative tumor growth (Mus musculus [4]; 8 mg/kg)	IC50 (S1B1-20; s1b1-20) [µM]	TGI (Mus musculus [5]) [%]	logP [1]
COc1cc2c(cc1O)CN(CCCCCC(C#N)(Sc1ccc(C)cc1)c1ccc(OC)c(OC)c1)C2 (centres undefined)	5.78								
COc1ccc(C(C#N)(CCCCCN2CCc3cc(OC)c(OC)cc3C2)SC2CCCCC2)cc1OC (centres undefined)	6.28	69	14	67	0.46				
COc1ccc(C(C#N)(CCCCCN2CCc3cc(OC)c(OCCn4ccnc4)cc3C2)SC2CCCCC2)cc1OC (centres undefined)	5.96		8.39		0.96				
CCCCCSC(CCCCCN1CCc2cc(OC)c(OC)cc2C1)c1ccc(OC)c(OC)c1 (centres undefined)	5.66		16.3		0.5				
COc1cc2c(cc1OC)CN(CCCCCCC(Sc1ccc(C)cc1)c1ccc(OC)c(OCCn3ccnc3)c1)CC2 (stereo in doubt; 37b)	7.63	67	5.52			72	0.69		
COc1ccc(C(C#N)(CCCCCN2Cc3cc(Cl)c(Cl)cc3C2)Sc2ccc(C)cc2)cc1OC (centres undefined)	7.4			57	10.5			94	
COc1ccc(C(C#N)(CCCN2CCc3cc(O)c(O)cc3C2C)Sc2ccc(C)cc2)cc1OC (centres undefined)	4.92				4.7				
COc1ccc(C(C#N)(CCCCCN2CCc3cc(OC)c(OCCN(C)C)cc3C2)Sc2ccc(C)cc2)cc1OC (centres undefined)	6.1		6.68						
COc1ccc(C(C#N)(CCCCN2CCc3cc(OC)c(OC)cc3C2)Sc2ccc(C)cc2)cc1OC (centres undefined)	5.65		41.8		0.62				
COc1ccc(C(C#N)(CC#CCCN2CCc3cc(OC)c(OC)cc3C2)Sc2ccc(C)cc2)cc1OC (centres undefined)	5.52		36		0.97				
COc1ccc(C(CCCN2CCc3cc(OC)c(OC)cc3C2)Sc2ccc(C)cc2)cc1OC (centres undefined)	6.36		25.8		1.23				
COc1ccc(C(C#N)(CCCCN2CCc3cc(OC)c(OC)cc3C2)Sc2ccc(C)cc2)cc1OC.ClCCl (centres undefined)									5.65
COc1ccc(C(CCCCCCN2CCc3cc(OC)c(OC)cc3C2)Sc2ccc(C)cc2)cc1OC (centres undefined)	7.95	64	13.2	45	0.9				
COc1ccc(C(C#N)(CCCCCN2Cc3cc(OC)c(OCCCl)cc3C2)Sc2ccc(C)cc2)cc1OC (centres undefined)	6.14								
COc1ccc(C(C#N)(CCCCCN2Cc3cc(OC)c(OC)cc3C2)SC2CCCCC2)cc1OC (stereo in doubt; 46)	5.65		11.8		0.26				
COc1cc2c(cc1O)CN(CCCCCC(C#N)(SC1CCCCC1)c1ccc(OC)c(OC)c1)CC2 (centres undefined)	6								
COc1ccc(C(C#N)(CCCCCN2CCc3cc(OC)c(OCCCl)cc3C2)SC2CCCCC2)cc1OC (centres undefined)	6.87								

SMILES	logP ([1]; read-out: logP)	TGI (Mus musculus [2]) [%]	CC50 [3] [µM]	Relative tumor growth (Mus musculus [4])	IC50 (S1B1-20; Homo sapiens, S1B1-20) [µM]	Relative tumor growth (Mus musculus [4]; 8 mg/kg)	IC50 (S1B1-20; s1b1-20) [µM]	TGI (Mus musculus [5]) [%]	logP [1]
COc1ccc(C(C#N)(CCCCCN2CCc3cc(OC)c(OC)cc3C2)Sc2ccccn2)cc1OC (centres undefined)	4.72		50.8		2.12				
COc1cc2c(cc1OC)CN(CCCCCC(Sc1ccc(C)cc1)c1ccc(OC(F)(F)F)cc1)CC2 (centres undefined)	8.44	51	16.9	100	2.07				
COc1cc2c(cc1OC)CN(CCCCCCC(Sc1ccc(C)cc1)c1ccc(OC)c(OCCCl)c1)CC2 (centres undefined)	8.54		10.3		0.96				
COc1ccc(CCN(C)CCCC(C#N)(c2ccc(OC)c(OC)c2)C(C)C)cc1OC (centres undefined) [VERAPAMIL]					17.3				
COc1ccc(C(C#N)(CCCCCN2CCc3cc(OC)c(OCCn4ccnc4)cc3C2)Sc2ccc(C)cc2)cc1OC (stereo in doubt; 48)	5.86		11.6		0.53				
COc1ccc2c(c1)CCN(CCCCCC(Sc1ccc(C)cc1)c1ccc(OC)c(OC)c1)C2 (centres undefined)	7.88		22.2		3.09				
COc1ccc(C(C#N)(Cc2cccc(CN3CCc4cc(OC)c(OC)cc4C3)c2)Sc2ccc(C)cc2)cc1OC (centres undefined)	5.91		23.3		2.19				
COc1ccc(C(CCCCCCN2CCc3cc(OC)c(OC)c(OC)c3C2)Sc2ccc(C)cc2)cc1OC (centres undefined)	7.38	54	14	64	0.7				
COc1cc2c(cc1OC)CN(CCCCCCC(Sc1ccc(C)cc1)c1ccc(OC)c(O[Si](C)(C)C(C)(C)C)c1)CC2 (centres undefined)			49.1		10.7				11.68
COc1cc2c(cc1O)CN(CCCCCC(C#N)(Sc1ccc(C)cc1)c1ccc(OC)c(OC)c1)CC2 (centres undefined)	5.9		24.9		3.11				
COc1ccc(C(C#N)(CCCCCN2Cc3cc(OC)c(OCCn4ccnc4)cc3C2)Sc2ccc(C)cc2)cc1OC (centres undefined)	5.23		8.37		0.5				
COc1ccc(C(CCCCCN2CCc3cc(OC)c(OC)cc3C2)SCc2ccccc2)cc1OC (centres undefined)	6.63	68	15.1	77	1.98				
CCC(CCCCCN1CCc2cc(OC)c(OC)cc2C1)(Sc1ccc(C)cc1)c1ccc(OC)c(OC)c1 (centres undefined)	8.34	72	11.8	77	1.23				
COc1ccc(C(CCCCCCN2Cc3cc(OC)c(OC)cc3C2)Sc2ccc(C)cc2)cc1OC (centres undefined)	7.32	60	22.1	75	1.84				
COc1ccc(C(CCCCCN2CCc3cc(OC)c(OC)cc3C2)SC2CCCCC2)cc1OC (centres undefined)	7.33	57	16.1	67	0.73				
COc1cc2c(cc1OC)CN(CCCCCCC(Sc1ccc(C)cc1)c1ccc(F)cc1)CC2 (centres undefined)	8.63		27		2.7				
